# Measured values: ChEMBL document CHEMBL1151261, “Antineoplastic agents. 509: synthesis of fluorcombstatin phosphate and related 3-halostilbenes(1)” (J Nat Prod, 2005)
# pIC50: −log10 of the molar value. The source made the active and inactive calls. The rule behind the calls is not given here.
# Key:
# KM-20L2 = assay: Cytotoxicity against human KM20L2 cells after 48 hrs by sulforhodamine B assay; format: functional; conditions: KM-20L2, 48 h
# In short: (§1)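 Human tumor lines exposed to compound for 48 h, then fixed with trichloroacetic acid and stained with sulforhodamine B (NCI standard protocol); optical density read on a microplate reader. GI50 is the concentration giving a 50% reduction in net protein increase, calculated from optical density data.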
# DU-145 = assay: Cytotoxicity against human DU145 cells after 48 hrs by sulforhodamine B assay; format: functional; conditions: DU-145, 48 h; in short: as §1
# Neisseria gonorrhoeae = assay: Antimicrobial activity against Neisseria gonorrhoeae ATCC 49226 after 24 hrs by broth microdilution assay; format: functional; conditions: ATCC 49226, 24 h
# In short: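 Neisseria tested by NCCLS broth microdilution in gonococcal typing broth. Final inoculum about 5×10^5 CFU/mL; 2-fold compound dilutions from DMSO; DMSO turbidity control; 37 °C with 5% CO₂ without agitation, 24 h. MIC = lowest concentration with no visible growth.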
# NCI-H460 = assay: Cytotoxicity against human NCI-H460 cells after 48 hrs by sulforhodamine B assay; format: functional; conditions: NCI-H460, 48 h; in short: as §1
# BXPC-3 = assay: Cytotoxicity against human BxPC3 cells after 48 hrs by sulforhodamine B assay; format: functional; conditions: BXPC-3, 48 h; in short: as §1
# MCF7 = assay: Cytotoxicity against human MCF7 cells after 48 hrs by sulforhodamine B assay; format: functional; conditions: MCF7, 48 h; in short: as §1
# SF-268 = assay: Cytotoxicity against human SF268 cells after 48 hrs by sulforhodamine B assay; format: functional; conditions: SF-268, 48 h; in short: as §1
# P388 = assay: Cytotoxicity against mouse P388 cells after 48 hrs by Coulter particle counting; conditions: P388, 48 h, read-out: ED50 (the source's name)
# [1] = Displacement of [3H]colchicine from tubulin
# In short: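 [3H]colchicine binding with 1.0 μM tubulin, 5.0 μM [3H]colchicine and inhibitor at 1.0 μM.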
# Cryptococcus neoformans = assay: Antimicrobial activity against Cryptococcus neoformans ATCC 90112 at 64 ug/mL after 72 hrs by broth microdilution assay; format: functional, organism-based
# In short: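 Yeast NCCLS broth microdilution (M27-A). Inoculum 0.5 to 2.5×10^3 CFU/mL; 2-fold dilutions in 0.165 M MOPS-buffered RPMI 1640, pH 7.0; compound from DMSO, DMSO-only turbidity control; 35 °C without agitation; read at 72 h (Cryptococcus). MIC = lowest concentration giving no visible growth.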
# Candida albicans = assay: Antimicrobial activity against Candida albicans ATCC 90028 at 64 ug/mL after 48 hrs by broth microdilution assay; format: functional, organism-based
# In short: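 Yeast NCCLS broth microdilution (M27-A). Inoculum 0.5 to 2.5×10^3 CFU/mL; 2-fold dilutions in 0.165 M MOPS-buffered RPMI 1640, pH 7.0; compound from DMSO, DMSO-only turbidity control; 35 °C without agitation; read at 48 h (Candida). MIC = lowest concentration giving no visible growth.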
# Staphylococcus aureus = assay: Antimicrobial activity against Staphylococcus aureus ATCC 29213 at 64 ug/mL after 24 hrs by broth microdilution assay; format: functional, organism-based
# In short: (§2)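 NCCLS bacterial broth microdilution (M7-A5). Overnight colonies diluted to about 5×10^5 CFU/mL final; 2-fold compound dilutions (DMSO stock) in cation-adjusted Mueller Hinton II broth; DMSO turbidity control; 35 °C without agitation, 24 h. MIC = lowest concentration with optically clear wells.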
# Streptococcus pneumoniae = assay: Antimicrobial activity against Streptococcus pneumoniae ATCC 6303 at 64 ug/mL after 24 hrs by broth microdilution assay; format: functional, organism-based
# In short: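 Streptococcus tested by NCCLS broth microdilution in cation-adjusted MHII broth with 3% lysed horse blood. Final inoculum about 5×10^5 CFU/mL; 2-fold compound dilutions from DMSO; DMSO turbidity control; 35 °C without agitation, 24 h. MIC = lowest concentration with no visible growth.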
# Enterococcus faecalis = assay: Antimicrobial activity against Enterococcus faecalis ATCC 29212 at 64 ug/mL after 24 hrs by broth microdilution assay; format: functional, organism-based; in short: as §2
# Micrococcus luteus [2] = assay: Antimicrobial activity against Micrococcus luteus Presque Isle 456 at 64 ug/mL after 24 hrs by broth microdilution assay; format: functional, organism-based; in short: as §2
# Escherichia coli = assay: Antimicrobial activity against Escherichia coli ATCC 25922 at 64 ug/mL after 24 hrs by broth microdilution assay; format: functional, organism-based; in short: as §2
# Enterobacter cloacae = assay: Antimicrobial activity against Enterobacter cloacae ATCC 13047 at 64 ug/mL after 24 hrs by broth microdilution assay; format: functional, organism-based; in short: as §2
# [3] = test system: Stenotrophomonas maltophilia; assay: Antimicrobial activity against Stenotrophomonas maltophilia ATCC 13637 at 64 ug/mL after 24 hrs by broth microdilution assay; format: functional, organism-based; in short: as §2
# [4] = Inhibition of tubulin polymerization
# In short: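 Turbidimetry at 350 nm. Compound at varying concentrations preincubated with 10 μM (1.0 mg/mL) purified tubulin, chilled on ice, then 0.4 mM GTP added and polymerization followed at 30 °C. Extent of polymerization at 20 min measured.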
# Micrococcus luteus [5] = assay: Antimicrobial activity against Micrococcus luteus Presque Isle 456 after 24 hrs by broth microdilution assay; format: functional; in short: as §2
SMILES,GI50 (KM-20L2) [µg/mL],GI50 (DU-145) [ng/mL],MIC (Neisseria gonorrhoeae) [µg/mL],GI50 (NCI-H460) [ng/mL],GI50 (BXPC-3) [µg/mL],GI50 (MCF7) [ng/mL],GI50 (SF-268) [ng/mL],EC50 (P388) [µg/mL],Activity [1] [%],Activity (Cryptococcus neoformans),Activity (Candida albicans),Activity (Staphylococcus aureus),Activity (Streptococcus pneumoniae),Activity (Enterococcus faecalis),Activity (Micrococcus luteus [2]),Activity (Escherichia coli),Activity (Enterobacter cloacae),Activity [3],pIC50 [4],MIC (Micrococcus luteus [5]) [µg/mL]
COc1ccc(/C=C\c2cc(F)c(OC)c(OC)c2)cc1OP(=O)([O-])[O-].[Na+].[Na+],1.5,3.6,16,9.4,0.59,4.4,5.1,0.0298,–,–,–,–,–,–,–,–,–,–,–,–
COc1ccc(/C=C\c2cc(Br)c(OC)c(OC)c2)cc1OP(=O)([O-])[O-].[Li+].[Li+],0.11,6.6,–,2.6,0.13,3.9,3,< 0.01,–,–,–,–,–,–,–,–,–,–,–,–
COc1ccc(/C=C\c2cc(Br)c(OC)c(OC)c2)cc1OP(=O)([O-])[O-].[Ca+2],0.37,6.3,–,6.8,< 0.001,2.2,2.2,0.288,–,–,–,–,–,–,–,–,–,–,–,–
COc1ccc(/C=C\c2cc(OC)c(OC)c(OC)c2)cc1O [COMBRETASTATIN A4],0.061,0.8,–,0.6,0.39,–,< 1,0.0003,81,–,–,–,–,–,–,–,–,–,–,–
COc1ccc(/C=C/c2cc(OC)c(OC)c(O[Si](C)(C)C(C)(C)C)c2)cc1[N+](=O)[O-],> 10,2800,–,2900,> 10,3200,4100,2.22,–,–,–,–,–,–,–,–,–,–,–,–
COc1ccc(/C=C\c2cc(F)c(OC)c(OC)c2)cc1OP(=O)(O)O,–,–,–,–,–,–,–,–,–,inactive,inactive,inactive,inactive,inactive,inactive,inactive,inactive,inactive,–,–
COc1ccc(/C=C\c2cc(F)c(OC)c(OC)c2)cc1OP(=O)([O-])[O-].[K+].[K+],> 1,3.7,–,4.3,0.548,4,3.9,0.0074,–,–,–,–,–,–,–,–,–,–,–,–
COc1ccc(/C=C\c2cc(OC)c(OC)c(OC)c2)cc1OP(=O)([O-])[O-].[Na+].[Na+] [FOSBRETABULIN DISODIUM],0.034,–,–,29,–,–,36,0.0004,–,–,–,–,–,–,–,–,–,–,–,–
COc1ccc(/C=C\c2cc(Br)c(OC)c(OC)c2)cc1OP(=O)([O-])[O-].[Cs+].[Cs+],0.48,7.9,–,6.6,0.15,4.4,6.4,< 0.01,–,–,–,–,–,–,–,–,–,–,–,–
COc1ccc(/C=C\c2cc(O)c(OC)c(OC)c2)cc1O,1.2,4.3,–,190,2.3,490,8.3,0.26,–,–,–,–,–,–,–,–,–,–,–,–
COc1ccc(/C=C\c2cc(F)c(OC)c(OC)c2)cc1OP(=O)([O-])[O-].[Li+].[Li+],> 1,4.3,–,3.9,0.49,3.8,4,0.019,–,–,–,–,–,–,–,–,–,–,–,–
COc1ccc(/C=C\c2cc(O)c(OC)c(OC)c2)cc1N,0.39,35,–,30,0.37,60,40,0.0174,–,–,–,–,–,–,–,–,–,–,–,–
COc1ccc(/C=C\c2cc(Br)c(OC)c(OC)c2)cc1O,0.59,0.82,32,0.38,0.64,0.46,0.5,0.0021,89,inactive,inactive,inactive,inactive,inactive,–,inactive,inactive,inactive,5.82,32
